# STAT3 act – IL-6 driven STAT3 reporter potentiators, primary screen, U3A cells, luciferase, luminescence, MLSCN library; 190,000 compounds, 0.91% hits; AID 871, 2007; activation (% of control), % at 5.6 µM; IL-6 STAT3-luciferase reporter; 100% = signal with IL-6 EC80 alone;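 active means activation above the screen-wide mean of compound activation plus 3 SD, cut at about 130% in these data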;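 further: 0% = background luminescence of wells with medium and substrate only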
#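 Material: human STAT1-deficient U3A cells with stable STAT3-luciferase reporter / Probe or stimulus: IL-6 stimulus at 33 ng/mL final / Schedule: 1 h compound pre-exposure, 6 h IL-6 stimulation, 37 °C / Technique: luminescence / Read-out basis: percent of IL-6-only median luminescence / Control set: IL-6-only high control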
# STAT1 blocker – STAT1 signaling inhibitors, primary screen, cell-based, HTS, luciferase reporter. NIH 3T3 STAT1-luciferase reporter, IFN-gamma, luminescence. inhibition, % at 5.5 µM. 200,000 compounds, 0.35% hits. AID 920, 2007;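 active means inhibition above a set limit, the mean inhibition across all tested compounds plus 3 SD, cut at about 34% in these data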;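 further: 0% = IFN-gamma with DMSO and 100% = IFN-gamma with 300 µM nifuroxazide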
# PPC-1+TRAIL kill – compounds killing PPC-1 cancer cells with TRAIL present, primary screen, TRAIL potentiator project, ATPLite luminescence, uHTS; PPC-1 cells + TRAIL, ATPLite viability luminescence; cell killing (% activity), % at 4 µM or 5 µM; 220,000 compounds, 0.41% hits; AID 1443, 2008;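 active means cell killing above 50% in the first pass at 4 µM, then a duplicate retest at 5 µM averaging 50% or more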;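 further: plate controls were cells with TRAIL plus DMSO for no effect and medium-only wells lacking cells for full effect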
# C8 TRAIL sens – viability loss with TRAIL in NB7+C8 cells, primary screen, TRAIL sensitizer project, cell-based, ATPlite luminescence; inhibition (viability loss, TRAIL sensitization), % at 10 µM; AID 624354, 2012; 360,000 compounds, 1% hits;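 active means compounds causing at least 50% loss of cell viability in the single-dose screen, relative to plate controls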
# STAT3 blocker – IL-6 driven STAT3 reporter inhibitors, primary screen, U3A cells, luciferase, luminescence, MLSCN library. 190,000 compounds, 0.89% hits. AID 862, 2007. inhibition, % at 5.5 µM. IL-6 STAT3-luciferase reporter; host cell line lacks STAT1;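 active means inhibition above the mean inhibition across all screened compounds plus 3 SD, cut at about 44% in these data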;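 further: 0% = DMSO only wells and 100% = 100 µM nifuroxazide control wells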
# Numbers without * were called inactive; . = no result shown. An excerpt weighted towards active compounds, which were near 1.8% of everything screened.
SMILES,STAT3 act,STAT1 blocker,PPC-1+TRAIL kill,C8 TRAIL sens,STAT3 blocker
Cc1cc2nc(-c3ccc(SCC(=O)Nc4nccs4)nc3)[nH]c2cc1C,108,-29,25,59*,-10
Cc1cc(C)cc(C(=O)O/N=C(\N)c2ccc(Br)cc2)c1,109,-2,0,90*,-8
O=C(NCc1cc(Cl)cc(Cl)c1)c1ccc2nc([C@H]3C[C@H](O)[C@@H](CO)O3)[nH]c2c1,.,.,.,-6,.
O=C(Nc1nc2ccccc2n1CCN1CCCCC1)C1CCCCC1,98,7,6,55*,7
C=CCNC(=O)c1sc(-c2ccccc2)nc1C,92,-27,-4,6,14
Cn1c(CNc2ccc(Cl)cc2)nc2ccccc21,163*,-47,12,26,-71
CCOC(=O)c1ccc(COc2ccc(C(C)C)cc2)o1,107,-14,10,-10,-2
CCN(CC(=O)Nc1c(F)cccc1F)C(=O)c1ccc(OCC(=O)N2CCOCC2)c(OC)c1,.,.,.,-9,.
Cc1cccc(NC2=C/C(=N/S(=O)(=O)c3cccs3)c3ccccc3C2=O)c1,116,3,51*,95*,-8
COc1cc(CN2CCCC(N3CCN(c4ccc(F)cc4)CC3)C2)ccc1F (stereo not given),.,.,.,6,.
O=C(CNC(=O)c1nc[nH]c1C(=O)N1CCN(c2ccccc2)CC1)OCc1ccccc1,.,.,.,-23,.
Cn1c(=O)c2[nH]c(-c3ccccc3O)nc2n(C)c1=O,125,6,5,.,-16
Cc1cccc(C(=O)OC(C)C(=O)N2CCc3ccccc3C2)c1C (stereo not given),.,.,.,4,.
CCN(CC)c1ccc(/C=N/NC(=O)c2ccccn2)cc1,.,.,20,65*,.
COc1ccc(C(=O)Nc2ccc(-c3cn4ccsc4n3)cc2)cc1S(=O)(=O)N1CCOCC1,79,12,6,13,32
CCCc1cc2c(=O)c(-c3ccc4c(c3)OCCO4)coc2cc1OC(=O)c1ccco1,99,1,35,56*,5
O=C(CN1C(=O)NC2(CCc3ccccc32)C1=O)NCc1ccc(Cl)cc1 (stereo not given),.,.,.,-10,.
COc1cc2nc(N(CCCN(C)C)C(=O)c3ccc(S(=O)(=O)N4CCc5ccccc5C4)cc3)sc2cc1OC,.,.,.,-1,.
Cn1c(/N=C/c2c(O)ccc3ccccc23)nc2ccccc21,134*,11,5,1,-36
O=C(COc1ccccc1[N+](=O)[O-])Nc1cccnc1,90,-25,19,6,19
CC(=O)Nc1sc(C)c(C)c1C(=O)OCC(=O)Nc1cccc(C)c1,.,.,.,24,.
COC(=O)CSc1nc2cc(C)ccc2cc1C#N,95,-62,42,56*,8
N#Cc1ccc(C#Cc2ccc3oc4ccccc4c(=O)c3c2)cc1,.,.,.,2,.
CCn1c(C)cc(C(=O)COC(=O)c2cccnc2SC)c1C,.,.,.,19,.
CC(=O)Nc1cccc(-c2csc(Nc3ccc(C)cn3)n2)c1,79,-128,16,64*,24
SMILES,STAT3 act,STAT1 blocker,PPC-1+TRAIL kill,C8 TRAIL sens,STAT3 blocker
C=CCNc1nc(-c2sc(NC(=O)CC)nc2C)cs1,135*,-28,14,0,-37
COc1cccc2sc(N(CCCN(C)C)C(=O)c3ccc(S(=O)(=O)N4CCc5ccccc5C4)cc3)nc12,.,.,.,83*,.
COC1=CC(=O)OC(c2cccc(C(F)(F)F)c2)C1 (stereo not given),.,.,.,-15,.
Cc1ccc(/C=N/Nc2nnc(Cc3ccccc3)c(=O)[nH]2)o1,90,11,4,0,16
CC(C)(C)OC(=O)NCCCCCNC(=O)c1nc[nH]c1C(=O)NCc1ccc(CNC(=O)OC(C)(C)C)cc1,.,.,.,58*,.
O=C(COC(=O)c1ccccn1)c1cccc(Br)c1,.,.,.,-9,.
Cn1c(CC2C(=O)Nc3ccc(Br)cc32)nc2ccccc2c1=O (stereo not given),133*,14,-1,-2,-36
O=C(Nc1nc2cc3c(cc2s1)OCCO3)c1ccc([N+](=O)[O-])o1,.,.,.,69*,.
CC1(C)N=C(N)N=C(N)N1c1ccc(CCCCc2ccccc2)cc1,.,.,.,65*,.
O=C(C(O)c1ccccc1)N1CCN(S(=O)(=O)c2ccc(C(F)(F)F)cc2)CC1 (stereo not given),.,.,.,-10,.
c1ccc2c(c1)nnn1c3ccccc3nc21,60,-51,7,.,48*
Cc1ccc(C(=O)O/N=C(\N)c2cccc([N+](=O)[O-])c2)cc1,108,-53,20,56*,1

# Bioassay records: PubChem, several laboratories
